Structures are written as SMILES. Activity calls are given as the source filed them. No cut-off for these calls is given here.

Data set [1] concerns Human alphaherpesvirus 1. As to the kind of experiment: Antiviral activity against HSV1 infected in african green monkey Vero cells assessed as total inhibitory concentration after 3 days by plaque reduction assay. It counts as functional. Put shortly: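 Vero cells seeded in 24-well plates and grown 24 h, then infected with 30 PFU HSV-1 in the presence of a range of sample concentrations. Samples were diluted in DMEM with 2% FBS at pH 7.2, and medium alone served as control. Wells were overlaid with 1% methylcellulose medium and incubated 3 days, then formalin-fixed and crystal violet-stained. Plaques were counted, and the 100%-inhibitory concentration was read from plots.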

Data set [2] in a line: Cytotoxicity against african green monkey Vero cells after 3 days by MTT assay. The conditions noted are these: chlorocebus sabaeus, read-out: MNCC. It is filed as cell-based.
The subject of data set [3] is Human alphaherpesvirus 1. The data set is described as follows: Antiviral activity against HSV1 infected in african green monkey Vero cells assessed as inhibition of virus-induced cytopathic effect after 3 days. The conditions noted are these: Human alphaherpesvirus 1, Vero, 72 h.

For `O=c1cc(-c2ccc(O)cc2)oc2c([C@@H]3O[C@H](CO)[C@@H](O)[C@H](O)[C@H]3O)c(O)c([C@@H]3O[C@H](CO)[C@@H](O)[C@H](O)[C@H]3O)c(O)c12`, the outcome in the data set on Human alphaherpesvirus 1 [1] was inactive. In data set [2], the MNTC at 72 h amounted to 170 µM.

As to `COc1cc(O)c2c(=O)c(O[C@@H]3O[C@H](CO)[C@@H](O)[C@H](O)[C@H]3O)c(-c3ccc(O)c(OC)c3)oc2c1`, in the data set on Human alphaherpesvirus 1 [1], the outcome was inactive. In data set [2], the MNTC at 72 h stood at 200 µM.

Consider `Nc1nc2c(ncn2COCCO)c(=O)[nH]1` [ACYCLOVIR], for which the MNTC at 72 h in data set [2] amounted to 1110 µM. Moreover, in the data set on Human alphaherpesvirus 1 [3], the concentration for half-maximal inhibition (IC50) came out at 4.3 µM.

With `COc1cc(O)c2c(=O)c(O[C@@H]3O[C@H](CO)[C@@H](O)[C@H](O)[C@H]3O)c(-c3ccc(O[C@@H]4O[C@H](CO)[C@@H](O)[C@H](O)[C@H]4O)cc3)oc2c1` [COMPLANATUSIDE], in the data set with Human alphaherpesvirus 1 [1], the result was inactive. For the same compound, the MNTC at 72 h in data set [2] was 320 µM.

With `O=c1ccc2cc(O)c(O)cc2o1` [ESCULETIN], the Activity with Human alphaherpesvirus 1 [1] is on record as 0.14 mM. Moreover, in data set [2], the MNTC at 72 h is 140 µM.

As for `COc1cc(O)c2c(=O)c(O[C@@H]3O[C@H](CO)[C@@H](O[C@@H]4OC[C@@H](O)[C@H](O)[C@H]4O)[C@H](O)[C@H]3O)c(-c3ccc(O)cc3)oc2c1` [NERVILIFORDIN A], the result in the data set on Human alphaherpesvirus 1 [1] was inactive. The MNTC at 72 h in data set [2] worked out at 170 µM.

Turning to `COc1cc(O)c2c(=O)c(O[C@@H]3O[C@H](CO)[C@@H](O[C@@H]4O[C@H](CO)[C@@H](O)[C@H](O)[C@H]4O)[C@H](O)[C@H]3O)c(-c3ccc(O)cc3)oc2c1` [NERVILIFORDIN B], the result in the data set with Human alphaherpesvirus 1 [1] was inactive. Moreover, the MNTC at 72 h in data set [2] came out at 160 µM.

`COc1cc(O)c2c(=O)c(O[C@@H]3O[C@H](CO)[C@@H](O[C@@H]4O[C@H](CO)[C@@H](O)[C@H](O)[C@H]4O)[C@H](O)[C@H]3O)c(-c3ccc(O)c(O)c3)oc2c1` [NERVILIFORDIN C]: the result in the data set with Human alphaherpesvirus 1 [1] was inactive. In addition, in data set [2], the MNTC at 72 h amounted to 160 µM.

Take `COc1cc(O)c2c(=O)c(O)c(-c3ccc(O)c(OC)c3)oc2c1` [RHAMNAZIN]: the result in the data set on Human alphaherpesvirus 1 [1] was inactive. For the same compound, in data set [2], the MNTC at 72 h was 40 µM.

In the case of `COc1cc(O)c2c(=O)c(O)c(-c3ccc(O)c(O)c3)oc2c1` [RHAMNETIN], the outcome with Human alphaherpesvirus 1 [1] was inactive. The MNTC at 72 h in data set [2] came out at 80 µM.

Consider `COc1cc(O)c2c(=O)c(O)c(-c3ccc(O)cc3)oc2c1` [RHAMNOCITRIN], for which the result in the data set on Human alphaherpesvirus 1 [1] was inactive. Besides, in data set [2], the MNTC at 72 h was determined as 80 µM.
